The values below come from ChEMBL document CHEMBL2331091, “Synthesis and pharmacological evaluation of some novel 2-(5-hydroxy-5-trifluoromethyl-4,5-dihydropyrazol-1-yl)-4-(coumarin-3-yl)thiazoles” (2013).

Each structure is given as a SMILES string. Converted amounts (≈) assume the structure as drawn. The source made the active and inactive calls. The rule behind the calls is not given here.

In general, MIC refers to the lowest concentration found to suppress growth. One may read the inhibition in vivo as the change of the read-out against control, counted positive when it falls.

The first assay has as its system Klebsiella aerogenes. The assay is described as follows: Antibacterial activity against Klebsiella aerogenes assessed as diameter of growth inhibition zone at 2 mg/ml at 37 degC after 24 hrs by agar well diffusion method. Type of assay: functional.
Settings: not given
A general note: Agar diffusion results depend on both activity and mobility in agar.
`O=c1oc2ccc(Cl)cc2cc1-c1csc(N2N=C(c3ccc(F)cc3)C[C@@]2(O)C(F)(F)F)n1`: the “diameter of the inhibition zone (DIZ)” value is “inactive”.
The same measure, in the same setting: next, `O=c1oc2ccc(Cl)cc2cc1-c1csc(N2N=C(c3ccc(Br)cc3)C[C@@]2(O)C(F)(F)F)n1`: “inactive”; `O=c1oc2ccc(Cl)cc2cc1-c1csc(N2N=C(c3ccc(Cl)cc3)C[C@@]2(O)C(F)(F)F)n1`: “inactive”.

A further assay deals with Bacillus subtilis. Nature of the assay: Antibacterial activity against Bacillus subtilis assessed as diameter of growth inhibition zone at 2 mg/ml at 37 degC after 24 hrs by agar well diffusion method. Type of assay: functional.
Settings: not given
For the compound `O=c1oc2ccc(Cl)cc2cc1-c1csc(N2N=C(c3ccc(F)cc3)C[C@@]2(O)C(F)(F)F)n1`, the “diameter of the inhibition zone (DIZ)” value was “inactive”.
On the same count and under the same terms, to `O=c1oc2ccc(Cl)cc2cc1-c1csc(N2N=C(c3ccc(Br)cc3)C[C@@]2(O)C(F)(F)F)n1` belongs “inactive”; to `O=c1oc2ccc(Cl)cc2cc1-c1csc(N2N=C(c3ccc(Cl)cc3)C[C@@]2(O)C(F)(F)F)n1`, “inactive”.

For a further assay, the system named is Proteus mirabilis. The assay is described as follows: Antibacterial activity against Proteus mirabilis assessed as diameter of growth inhibition zone at 2 mg/ml at 37 degC after 24 hrs by agar well diffusion method. The class given is functional.
Settings: not given
Take `O=c1oc2ccc(Cl)cc2cc1-c1csc(N2N=C(c3ccc(F)cc3)C[C@@]2(O)C(F)(F)F)n1`: the “diameter of the inhibition zone (DIZ)” value was “inactive”.
Still for that read-out and setting: to `O=c1oc2ccc(Cl)cc2cc1-c1csc(N2N=C(c3ccc(Br)cc3)C[C@@]2(O)C(F)(F)F)n1` belongs “inactive”.
Turning to `O=c1oc2ccc(Cl)cc2cc1-c1csc(N2N=C(c3ccc(Cl)cc3)C[C@@]2(O)C(F)(F)F)n1`, the “diameter of the inhibition zone (DIZ)” value is “inactive”.

The subject of a further assay is Staphylococcus epidermidis. The assay is described as follows: Antibacterial activity against Staphylococcus epidermidis assessed as diameter of growth inhibition zone at 2 mg/ml at 37 degC after 24 hrs by agar well diffusion method. The conditions noted are these: read-out: DIZ. The class given is functional.
Regarding `O=c1oc2ccc(Cl)cc2cc1-c1csc(N2N=C(c3ccc(F)cc3)C[C@@]2(O)C(F)(F)F)n1`, the zone of inhibition at 2000 µg/mL worked out at 14 mm.
Same read-out and setting: next, `O=c1oc2ccc(Cl)cc2cc1-c1csc(N2N=C(c3ccc(Br)cc3)C[C@@]2(O)C(F)(F)F)n1`: 11.2 mm; `O=c1oc2ccc(Cl)cc2cc1-c1csc(N2N=C(c3ccc(Cl)cc3)C[C@@]2(O)C(F)(F)F)n1`: 11.2 mm.

A further assay has as its system Staphylococcus aureus. Nature of the assay: Antibacterial activity against Staphylococcus aureus assessed as growth inhibition at 37 degC after overnight incubation by agar well diffusion method. Type of assay: functional.
Settings: not given
For the compound `O=c1oc2ccc(Cl)cc2cc1-c1csc(N2N=C(c3ccc(F)cc3)C[C@@]2(O)C(F)(F)F)n1`, the MIC is 32 µg/mL (≈ 62.8 µM).
As for `O=c1oc2ccc(Cl)cc2cc1-c1csc(N2N=C(c3ccc(Br)cc3)C[C@@]2(O)C(F)(F)F)n1`, the MIC came to 64 µg/mL (≈ 112 µM).
As for `O=c1oc2ccc(Cl)cc2cc1-c1csc(N2N=C(c3ccc(Cl)cc3)C[C@@]2(O)C(F)(F)F)n1`, the MIC was 64 µg/mL (≈ 122 µM).

The next assay has as its system Staphylococcus epidermidis. Nature of the assay: Antibacterial activity against Staphylococcus epidermidis assessed as growth inhibition at 37 degC after overnight incubation by agar well diffusion method. The class given is functional.
Settings: not given
`O=c1oc2ccc(Cl)cc2cc1-c1csc(N2N=C(c3ccc(F)cc3)C[C@@]2(O)C(F)(F)F)n1`: the MIC was 64 µg/mL (≈ 126 µM).
Still for that read-out and setting: to `O=c1oc2ccc(Cl)cc2cc1-c1csc(N2N=C(c3ccc(Br)cc3)C[C@@]2(O)C(F)(F)F)n1` belongs 512 µg/mL (≈ 897 µM); to `O=c1oc2ccc(Cl)cc2cc1-c1csc(N2N=C(c3ccc(Cl)cc3)C[C@@]2(O)C(F)(F)F)n1`, 512 µg/mL (≈ 973 µM).

The subject of the next assay is Pseudomonas aeruginosa. Nature of the assay: Antibacterial activity against Pseudomonas aeruginosa assessed as diameter of growth inhibition zone at 2 mg/ml at 37 degC after 24 hrs by agar well diffusion method. The class given is functional.
Settings: not given
For `O=c1oc2ccc(Cl)cc2cc1-c1csc(N2N=C(c3ccc(F)cc3)C[C@@]2(O)C(F)(F)F)n1`, the “diameter of the inhibition zone (DIZ)” value was “inactive”.
The same measure, in the same setting: next, `O=c1oc2ccc(Cl)cc2cc1-c1csc(N2N=C(c3ccc(Br)cc3)C[C@@]2(O)C(F)(F)F)n1`: “inactive”.
The same measure, in the same setting: next, `O=c1oc2ccc(Cl)cc2cc1-c1csc(N2N=C(c3ccc(Cl)cc3)C[C@@]2(O)C(F)(F)F)n1`: “inactive”.

A further assay concerns Rattus norvegicus. Nature of the assay: Antiinflammatory activity in Wistar albino rat assessed as inhibition of carrageenan-induced paw edema at 50 mg/kg, po administered 30 mins prior to carrageenan challenge measured after 2 hrs by plethysmometer analysis.
Settings: not given
The class given is functional. The essentials:
(§1)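 Male Wistar albino rats, 200-250 g, five per group, fasted from 12 h before and during the test. Compounds were given orally at 50 mg/kg 30 min before sub-plantar injection of 0.1 ml 1% carrageenan in 0.9% saline into the left hind paw. Tween 80 vehicle controls. Paw volume was read by plethysmometer up to the tibiotarsal mark at 0-4 h. Results are mean ± SEM and % inhibition, ANOVA and Dunnett's test.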
On the technique in general: In the carrageenan paw model, swelling and tenderness develop within hours.
For `O=c1oc2ccc(Cl)cc2cc1-c1csc(N2N=C(c3ccc(Cl)cc3)C[C@@]2(O)C(F)(F)F)n1`, the inhibition in vivo at 50 mg/kg turned out to be 62.5%.

In a further assay the test system is Rattus norvegicus. Nature of the assay: Antiinflammatory activity in Wistar albino rat assessed as inhibition of carrageenan-induced paw edema at 50 mg/kg, po administered 30 mins prior to carrageenan challenge measured after 3 hrs by plethysmometer analysis. The class given is functional.
Settings: not given
The gist of the method: as §1
Consider `O=c1oc2ccc(Cl)cc2cc1-c1csc(N2N=C(c3ccc(Cl)cc3)C[C@@]2(O)C(F)(F)F)n1`, for which the inhibition in vivo at 50 mg/kg was 42.1%.

A further assay deals with Escherichia coli. Nature of the assay: Antibacterial activity against Escherichia coli assessed as diameter of growth inhibition zone at 2 mg/ml at 37 degC after 24 hrs by agar well diffusion method. The class given is functional.
Settings: not given
On to `O=c1oc2ccc(Cl)cc2cc1-c1csc(N2N=C(c3ccc(F)cc3)C[C@@]2(O)C(F)(F)F)n1`, for which the “diameter of the inhibition zone (DIZ)” value was “inactive”.
On to `O=c1oc2ccc(Cl)cc2cc1-c1csc(N2N=C(c3ccc(Br)cc3)C[C@@]2(O)C(F)(F)F)n1`, for which the “diameter of the inhibition zone (DIZ)” value is “inactive”.
With `O=c1oc2ccc(Cl)cc2cc1-c1csc(N2N=C(c3ccc(Cl)cc3)C[C@@]2(O)C(F)(F)F)n1`, the “diameter of the inhibition zone (DIZ)” value is “inactive”.

Another assay relates to Rattus norvegicus. Nature of the assay: Antiinflammatory activity in Wistar albino rat assessed as inhibition of carrageenan-induced paw edema at 50 mg/kg, po administered 30 mins prior to carrageenan challenge measured after 1 hr by plethysmometer analysis.
Settings: not given
The class given is functional. The gist of the method: as §1
With `O=c1oc2ccc(Cl)cc2cc1-c1csc(N2N=C(c3ccc(Cl)cc3)C[C@@]2(O)C(F)(F)F)n1`, the inhibition in vivo at 50 mg/kg is 73.2%.

The subject of the next assay is Rattus norvegicus. Nature of the assay: Antiinflammatory activity in Wistar albino rat assessed as inhibition of carrageenan-induced paw edema at 50 mg/kg, po administered 30 mins prior to carrageenan challenge measured after 4 hrs by plethysmometer analysis. Type of assay: functional.
Settings: not given
The gist of the method: as §1
On to `O=c1oc2ccc(Cl)cc2cc1-c1csc(N2N=C(c3ccc(Cl)cc3)C[C@@]2(O)C(F)(F)F)n1`, for which the inhibition in vivo at 50 mg/kg came out at 31.5%.

In a further assay the test system is Staphylococcus aureus. Nature of the assay: Antibacterial activity against Staphylococcus aureus assessed as diameter of growth inhibition zone at 2 mg/ml at 37 degC after 24 hrs by agar well diffusion method. The conditions noted are these: read-out: DIZ. Type of assay: functional.
Take `O=c1oc2ccc(Cl)cc2cc1-c1csc(N2N=C(c3ccc(F)cc3)C[C@@]2(O)C(F)(F)F)n1`: the zone of inhibition at 2000 µg/mL was 4.93 mm.
On the same count and under the same terms, next, `O=c1oc2ccc(Cl)cc2cc1-c1csc(N2N=C(c3ccc(Br)cc3)C[C@@]2(O)C(F)(F)F)n1`: 2.07 mm.
On the same count and under the same terms, to `O=c1oc2ccc(Cl)cc2cc1-c1csc(N2N=C(c3ccc(Cl)cc3)C[C@@]2(O)C(F)(F)F)n1` belongs 4.13 mm.
